The target of data set [1] is Muscarinic acetylcholine receptor M2 and M4 (Homo sapiens) (UniProt P08173+P08172). Kind of data set: Selectivity ratio of Ki for human muscarinic M4 receptor expressed in CHO-K9 cells to Ki for human muscarinic M2 receptor expressed in CHO-K9 cells. Type of data set: cell-based. An outline of the steps: (§1)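 Ratio of mean Ki values. Each Ki came from an individual [3H]NMS competition experiment at the given CHO-hMxR subtype, converting IC50 to Ki by Cheng-Prusoff before averaging.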

Data set [2] has as its target Muscarinic acetylcholine receptor M3 (Homo sapiens, UniProt P20309). The experiment in a line: Displacement of [3H]-NMS from human muscarinic M3 receptor expressed in CHO-K9 cells after 3 hrs by microbeta2 scintillation counting method. The data set is classed as cell-based. An outline of the steps:
(§2)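 [3H]NMS competition binding on intact CHO-hMxR cells in L15 medium with 1% BSA, 3 h at 22 ± 1 °C with gentle shaking. [3H]NMS was 0.2 nM (M1, M2, M3), 0.1 nM (M4) or 0.3 nM (M5). […] Cells were lysed in urea/acetic acid/Triton and counted by liquid scintillation. Ki from Cheng-Prusoff. Triplicates, ≥3 experiments.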
A general note: In a radioligand displacement assay an active substance lowers the binding of a labelled ligand.

Data set [3] addresses Muscarinic acetylcholine receptor M2 and M5 (Homo sapiens) (UniProt P08172+P08912). The experiment in a line: Selectivity ratio of Ki for human muscarinic M5 receptor expressed in CHO-K9 cells to Ki for human muscarinic M2 receptor expressed in CHO-K9 cells. The data set is classed as cell-based. An outline of the steps:
as §1

Data set [4] concerns the target Muscarinic acetylcholine receptors; M2 & M3 (Homo sapiens) (UniProt P20309+P08172). The experiment in a line: Selectivity ratio of Ki for human muscarinic M3 receptor expressed in CHO-K9 cells to Ki for human muscarinic M2 receptor expressed in CHO-K9 cells. Type of data set: cell-based. In a few lines:
as §1

The target in data set [5] is Muscarinic acetylcholine receptors; M1 & M2 (Homo sapiens) (UniProt P11229+P08172). Kind of data set: Selectivity ratio of Ki for human muscarinic M1 receptor expressed in CHO-K9 cells to Ki for human muscarinic M2 receptor expressed in CHO-K9 cells. The data set is classed as cell-based. In a few lines:
as §1

Data set [6] deals with T1, Muscarinic acetylcholine receptor M4 (Homo sapiens, UniProt P08173).
T1 sequence (P08173 whole entry): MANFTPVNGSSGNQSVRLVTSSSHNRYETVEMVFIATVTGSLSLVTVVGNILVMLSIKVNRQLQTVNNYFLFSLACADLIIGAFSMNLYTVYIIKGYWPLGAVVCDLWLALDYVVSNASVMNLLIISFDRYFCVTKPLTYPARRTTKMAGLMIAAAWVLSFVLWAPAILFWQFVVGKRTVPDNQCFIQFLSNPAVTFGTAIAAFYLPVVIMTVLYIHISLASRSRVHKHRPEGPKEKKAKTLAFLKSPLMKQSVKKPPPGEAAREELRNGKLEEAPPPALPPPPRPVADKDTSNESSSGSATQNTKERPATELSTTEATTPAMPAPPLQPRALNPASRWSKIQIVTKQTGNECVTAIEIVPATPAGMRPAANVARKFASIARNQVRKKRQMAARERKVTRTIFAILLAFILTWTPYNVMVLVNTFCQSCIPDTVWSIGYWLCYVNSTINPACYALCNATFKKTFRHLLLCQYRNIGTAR
Kind of data set: Displacement of [3H]-NMS from human muscarinic M4 receptor expressed in CHO-K9 cells after 3 hrs by microbeta2 scintillation counting method. The data set is classed as cell-based. An outline of the steps: as §2

Data set [7] is described as follows: Stability of the compound in human plasma:PBS of pH 7.4 (1:2) assessed as intact compound at 100 uM incubated for 1 hr by LC-MS analysis. The data set is classed as ADME, cell-free. The note with it: plasma diluted with PBS (1:2), read-out: Stability. An outline of the steps:
(§3)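 Compound added at 100 μM (from 5 mM stock in acetonitrile/0.04% TFA 3:7) to heparinized human plasma/PBS pH 7.4 (1:2 v/v) with 10 μM 1-methyl-D-tryptophan as internal standard. Incubated shaking at 37 °C in triplicate. Aliquots were EtOH/acetonitrile-precipitated and analysed by RP-HPLC at 220 nm, with recovery correction against four-point calibrations.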

Data set [8] is described as follows: Stability of the compound in human plasma used as 1:2 ratio of plasma to pH 7.4 PBS assessed as intact compound at 100 uM incubated for 6 hr […]. Type of data set: ADME, cell-free. The note with it: plasma diluted with PBS (1:2), read-out: Stability.
For data set [9], the target named is T2, Muscarinic acetylcholine receptor M2 (Homo sapiens, UniProt P08172).
T2 sequence (P08172 whole entry): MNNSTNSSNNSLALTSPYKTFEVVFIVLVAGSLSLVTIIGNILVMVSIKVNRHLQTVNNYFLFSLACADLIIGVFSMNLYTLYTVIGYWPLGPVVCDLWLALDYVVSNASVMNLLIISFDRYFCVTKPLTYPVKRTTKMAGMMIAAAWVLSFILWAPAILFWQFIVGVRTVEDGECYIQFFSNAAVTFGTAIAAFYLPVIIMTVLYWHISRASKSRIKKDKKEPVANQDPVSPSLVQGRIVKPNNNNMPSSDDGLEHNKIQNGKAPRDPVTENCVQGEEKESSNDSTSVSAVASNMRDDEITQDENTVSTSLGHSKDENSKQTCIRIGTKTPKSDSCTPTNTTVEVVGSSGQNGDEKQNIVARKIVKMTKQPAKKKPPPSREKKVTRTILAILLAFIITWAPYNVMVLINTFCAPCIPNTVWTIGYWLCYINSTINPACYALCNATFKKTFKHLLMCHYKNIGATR
The experiment in a line: (§4) Antagonist activity at human muscarinic M2 receptor expressed in HEK293 cells co-expressing HA-Galphaq/i5 assessed as inhibition of carbachol-induced IP1 accumulation pre-incubated for 30 mins followed by carbachol addition and measured after 1 hr by HTRF assay. Type of data set: functional, cell-based. An outline of the steps:
(§5)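 HEK-293 cells transiently cotransfected (receptor plus HA-tagged Gαqi5), detached after 1 day and seeded at 10,000 cells/well for 24 h at 37 °C. Duplicates.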
In general terms: TR-FRET usually uses a lanthanide donor and a delayed reading to cut background.

In data set [10] the target is T3, Muscarinic acetylcholine receptor M2 (Homo sapiens) (UniProt P08172).
T3 sequence (whole entry): T2 sequence (P08172 whole entry)
The description is as §4. Type of data set: functional, cell-based. An outline of the steps:
as §5

Data set [11] addresses T2, Muscarinic acetylcholine receptor M2. The experiment in a line: Competitive displacement of [3H]-NMS from human muscarinic M2 receptor expressed in CHO-K9 cells using 2 nM [3H]-NMS after 3 hrs by microbeta2 scintillation counting method. Type of data set: cell-based. An outline of the steps:
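Intact CHO-hM2R cells incubated at 22 °C with a high [3H]NMS concentration (2 nM). […] Curves were fitted by four-parameter logistic fits. Mean ± SEM from ≥4 experiments in triplicate.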

For data set [12] the target is unchanged. Kind of data set: Competitive displacement of [3H]-NMS from human muscarinic M2 receptor expressed in CHO-K9 cells using 0.2 nM [3H]-NMS after 3 hrs by microbeta2 scintillation counting method. The data set is classed as cell-based. An outline of the steps:
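Intact CHO-hM2R cells (90-100% confluent) incubated 3 h at 22 ± 1 °C in L15 medium with 1% BSA and 0.2 nM [3H]NMS. […] Cells were lysed in urea/acetic acid/Triton-X-100 and radioactivity was counted. Ki via Cheng-Prusoff.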

The target is the same in data set [13]. The experiment in a line: Displacement of [3H]-NMS from human muscarinic M2 receptor expressed in CHO-K9 cells after 3 hrs by microbeta2 scintillation counting method. Type of data set: cell-based. An outline of the steps:
as §2

The nature of data set [14]: Stability of the compound in human plasma used as 1:2 ratio of plasma to pH 7.4 PBS assessed as intact compound at 100 uM incubated for 48 hr by LC-MS analysis. Type of data set: ADME, cell-free. Conditions: plasma diluted with PBS (1:2), read-out: Stability. In a few lines:
as §3

Two compounds from ChEMBL document CHEMBL4396879, “Conjugation of Short Peptides to Dibenzodiazepinone-Type Muscarinic Acetylcholine Receptor Ligands Determines M2R Selectivity” (J Med Chem, 2019) can be followed below.

Where only a bound is given, the exact number is not on record here.

Chain of Muscarinic acetylcholine receptor M2 and M5 (Homo sapiens) (P08912 whole entry, looked up, one chain of several): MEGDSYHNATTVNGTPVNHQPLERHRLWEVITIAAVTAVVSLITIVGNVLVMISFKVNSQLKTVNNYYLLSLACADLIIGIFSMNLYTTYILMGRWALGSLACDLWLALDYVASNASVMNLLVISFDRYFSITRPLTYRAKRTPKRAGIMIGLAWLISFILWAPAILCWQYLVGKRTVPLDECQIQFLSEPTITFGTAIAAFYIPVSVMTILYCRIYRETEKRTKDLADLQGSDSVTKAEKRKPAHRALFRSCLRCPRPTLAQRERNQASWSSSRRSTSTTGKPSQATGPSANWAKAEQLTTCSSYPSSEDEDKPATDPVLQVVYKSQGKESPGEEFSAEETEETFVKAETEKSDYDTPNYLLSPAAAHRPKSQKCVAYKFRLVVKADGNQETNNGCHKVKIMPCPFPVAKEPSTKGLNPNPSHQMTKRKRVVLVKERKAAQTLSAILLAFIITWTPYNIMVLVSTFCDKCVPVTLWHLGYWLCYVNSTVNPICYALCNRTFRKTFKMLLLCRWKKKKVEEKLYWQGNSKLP
Chain of Muscarinic acetylcholine receptor M3 (P20309 whole entry): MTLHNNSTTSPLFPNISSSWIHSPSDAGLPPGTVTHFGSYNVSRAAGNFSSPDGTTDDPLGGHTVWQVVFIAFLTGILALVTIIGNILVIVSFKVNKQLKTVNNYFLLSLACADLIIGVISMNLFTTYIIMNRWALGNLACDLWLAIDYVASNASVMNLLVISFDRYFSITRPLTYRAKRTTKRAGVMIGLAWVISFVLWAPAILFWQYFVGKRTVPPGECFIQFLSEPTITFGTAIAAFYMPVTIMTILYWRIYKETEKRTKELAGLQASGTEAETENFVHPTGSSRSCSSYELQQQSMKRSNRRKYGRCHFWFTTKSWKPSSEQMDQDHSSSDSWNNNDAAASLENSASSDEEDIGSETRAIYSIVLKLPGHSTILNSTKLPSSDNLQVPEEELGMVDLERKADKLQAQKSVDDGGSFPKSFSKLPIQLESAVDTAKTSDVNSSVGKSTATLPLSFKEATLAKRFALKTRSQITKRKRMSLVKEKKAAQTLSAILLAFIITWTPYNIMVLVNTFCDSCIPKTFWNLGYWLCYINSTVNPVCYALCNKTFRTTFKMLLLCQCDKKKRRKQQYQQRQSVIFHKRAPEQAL

For orientation: Ki means the dissociation constant of the complex between target and ligand, obtained from inhibition or displacement. Read a low Ki as tighter binding. Usually IC50 stands for the concentration needed to halve the response being measured. For `CC(=O)N[C@@H](CCCCN)C(=O)N[C@@H](CCCNC(=N)N)C(=O)NCCCCC1CCN(CC(=O)N2c3ccccc3NC(=O)c3ccccc32)CC1`, the Ratio Ki is 60 in [1], 400 in data set [3], 6500 in data set [4] and 49 in data set [5]. In addition, the Ki in data set [2] is 6760 nM; in data set [6], 61.7 nM; in data set [11], 2.04 nM; in data set [12] it was 1.07 nM; in data set [13], 1.07 nM. Also, the remaining at 1 h, 100 µM in data set [7] amounted to 99%. Moreover, in [8], the remaining at 6 h, 100 µM is above 99%. Besides, the IC50 in data set [9] was 93.3 nM; in data set [11] it was 41.7 nM; in [12], 3.31 nM. Also, the inhibition result in [10] is “Dose-dependent effect”. Further, in data set [14], the remaining at 48 h, 100 µM was above 99%.

Regarding `CC(=O)N[C@@H](CCCCN)C(=O)N[C@@H](C)C(=O)N[C@@H](CCCNC(=N)N)C(=O)NCCN1CCN(CCCCC2CCN(CC(=O)N3c4ccccc4NC(=O)c4ccccc43)CC2)CC1`, the Ratio Ki came out at 40 in data set [1], 4900 in data set [3], 1800 in data set [4] and 45 in data set [5]. The Ki was 110 nM in data set [2]; 2.09 nM in data set [6]; 0.0794 nM in data set [11]; 0.0631 nM in [12]; 0.0631 nM in data set [13]. Further, in data set [7], the remaining at 1 h, 100 µM was above 99%. In addition, the remaining at 6 h, 100 µM in [8] was above 99%. The concentration for half-maximal inhibition (IC50) in [9] is 10.5 nM; in [11], 1.78 nM; in data set [12], 0.191 nM. For the same compound, the inhibition entry in [10] was “Dose-dependent effect”. Besides, in data set [14], the remaining at 48 h, 100 µM is above 99%.
